High-throughput results from PubChem.
Pf Dd2 inh: P. falciparum Dd2 growth inhibition | AID 1159554 | SYBR Green, 72 h; stronger effect = lower value | actives 2.3% (n = 94,000) | activity change, % at 10 µM; in the data active = activity change below about -80%
KDM4C inh: KDM4C (human) demethylase inhibition; Q9H3R0; GST-KDM4C 2-372, H3K9me3 peptide, LANCE TR-FRET; inhibition, % at 12.5 µM; actives 0.15% (n = 96,000);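 active = mean replicate inhibition above about 25%, with at least 55% of replicates also reaching it, limit read from the data, passing the limit was not always enough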
Target sequence (Q9H3R0 2-372 limits assumed): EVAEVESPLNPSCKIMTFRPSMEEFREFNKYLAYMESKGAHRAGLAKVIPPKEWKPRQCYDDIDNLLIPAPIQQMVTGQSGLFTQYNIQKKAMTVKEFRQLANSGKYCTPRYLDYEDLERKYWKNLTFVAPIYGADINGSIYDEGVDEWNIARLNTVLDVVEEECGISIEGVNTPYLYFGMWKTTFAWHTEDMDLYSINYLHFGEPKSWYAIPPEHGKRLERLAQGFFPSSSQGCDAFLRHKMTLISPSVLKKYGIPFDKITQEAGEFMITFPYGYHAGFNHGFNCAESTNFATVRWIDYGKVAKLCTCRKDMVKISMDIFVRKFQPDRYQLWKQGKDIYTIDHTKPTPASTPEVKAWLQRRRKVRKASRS
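System: N-terminal GST-fused human GASC-1 (KDM4C) fragment, residues 2-372 / Amount: 10 nM GST-KDM4C in enzyme reaction / Also added: H3K9me3 peptide with Fe(II)/2OG / Times: 30 min demethylation and 1 h detection at room temperature / Signal: LANCE TR-FRET / Read-out basis: Fall in 671/618 emission ratio as inhibition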
IDH1 R132H inh: IDH1 R132H (human) inhibition. actives 0.18% (n = 70,000). IDH1 R132H reductase, diaphorase/resazurin fluorescence, 60 min. O75874. inhibition, % at 10 µM. AID 624101; in the data active = inhibition above about 34%;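 note: 0% = DMSO and 100% = no enzyme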
Tcruzi prolif: blocks T. cruzi growth in NIH3T3 culture | T. cruzi beta-gal in NIH3T3, GalScreen luminescence, 90 h | inhibition, % at 8.34 µM | actives 5.9% (n = 77,000);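 active = mean inhibition above about 93%, with at least 55% of replicates each passing it, limit read from the data, passing the limit was not always enough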
* hit, by the source's call; ? = inconclusive; · = not tested or not shown. Shown are actives, neighbours in structure and some others; about 5.9% of the full set was active somewhere.

SMILES	Pf Dd2 inh	KDM4C inh	IDH1 R132H inh	Tcruzi prolif
COc1ccc(S(=O)(=O)N(C)C[C@@H]2OCCCC[C@@H](C)Oc3ccc(NC(=O)CCC(F)(F)F)cc3C(=O)N([C@@H](C)CO)C[C@@H]2C)cc1	-81*	-1	·	46
C[C@H](CO)N1C[C@H](C)[C@H](CN(C)CC2CC2)Oc2ccc(NC(=O)Nc3ccccc3)cc2CC1=O	-89*	-3	1	-27
C[C@@H]1CCCCO[C@@H](CN(C)C(=O)Nc2ccccc2)[C@@H](C)CN([C@@H](C)CO)C(=O)c2cc(NC(=O)Nc3ccc(F)cc3)ccc2O1	·	-1	3	·
C[C@H]1CN([C@@H](C)CO)C(=O)c2cc(N(C)C)ccc2O[C@H]1CN(C)CC1CCCCC1	15	9	-2	4
CC(C)(CCO[C@@H]1O[C@H](CO[C@@H]2OC[C@@H](O)[C@H](O)[C@H]2O)[C@@H](O)[C@H](O)[C@H]1O)C[C@@H]1C(C(=O)O)=CC[C@]2(C(=O)O)C1=CCC1[C@@]3(C)CC[C@H](O[C@@H]4O[C@H](CO[C@@H]5O[C@H](CO)[C@@H](O)[C@H](O)[C@H]5O)[C@@H](O)[C@H](O)[C@H]4O)C(C)(C)C3CC[C@]12C (stereo partly specified)	·	·	4	·
CO[C@@H]1CN(C)C(=O)c2ccc(NC(=O)Nc3c(C)noc3C)cc2OC[C@H](C)N(C)C[C@@H]1C	17	51*	0	25
COc1ccc2c3c(n(C)c2c1)[C@H](CO)N(Cc1ccccc1)CC31CCN(S(=O)(=O)c2ccc(C)cc2)CC1	-84*	0	·	·
COc1ccccc1-c1ccccc1[C@H]1[C@H](C#N)N(C(=O)C2CCC2)[C@H]1CO	-85*	-1	·	·
C[C@@H]1CN([C@H](C)CO)C(=O)c2cccc(NC(=O)c3ccc(-c4nccs4)cc3)c2O[C@@H]1CN(C)Cc1ccc(C(F)(F)F)cc1	-46	-1	-12	106
CCCN(C)C[C@H]1OCCCC[C@@H](C)Oc2ccc(NC(=O)c3ccncc3)cc2C(=O)N([C@@H](C)CO)C[C@H]1C	-88*	-1	·	52
Cc1nonc1OCCNc1cc(N2CCCC2)ccc1[N+](=O)[O-]	·	·	0	·
O=C(C1CCCC1)N1CCCCN2[C@H](CO)[C@@H](c3ccc(C#CC4(O)CCCC4)cc3)[C@@H]2C1	-8	·	·	-23
COc1ccc2c3c([nH]c2c1)[C@H](CO)N(C(=O)c1cccc(F)c1)CC31CCN(C(=O)CC2CC2)CC1	-82*	-1	·	·
C[C@H]1CCCCO[C@@H](CN(C)Cc2ccc(C(F)(F)F)cc2)[C@@H](C)CN([C@@H](C)CO)C(=O)c2cc(NC(=O)c3ccccc3)ccc2O1	-59	0	·	63
C=C[C@](C)(CC[C@@]1(C)[C@H](C)C[C@H](O[C@@H]2O[C@@H](C)[C@H](O[C@@H]3O[C@H](COC(C)=O)[C@@H](O)[C@H](O)[C@H]3O)[C@@H](O)[C@H]2O)[C@@]2(C)C(C)=CCC[C@H]12)O[C@@H]1O[C@H](C)[C@H](O[C@@H]2O[C@@H](C)[C@H](O)[C@@H](O)[C@H]2O)[C@H](O)[C@H]1O	·	·	-1	·
CCC(=O)N1CC2(CCN(C(=O)Nc3ccccc3F)CC2)c2c([nH]c3cc(OC)ccc23)[C@H]1CO	-90*	-2	·	·
COc1ccc(S(=O)(=O)N(C)C[C@H]2OCCCC[C@H](C)Oc3ccc(NS(=O)(=O)c4cccs4)cc3C(=O)N([C@@H](C)CO)C[C@H]2C)cc1	-83*	17	-3	64
Cc1cccc(-c2ccc([C@@H]3[C@@H](CO)N4CCCCN(Cc5ccncc5)C[C@@H]34)cc2)c1	4	3	·	71
C[C@H]1CCCCO[C@H](CN(C)C(=O)NC2CCCCC2)[C@@H](C)CN([C@@H](C)CO)C(=O)c2cc(NC(=O)Nc3ccccc3)ccc2O1	-48	7	·	92
CCCN(C)C[C@H]1OCCCC[C@H](C)Oc2ccc(NC(=O)Nc3cccc4ccccc34)cc2C(=O)N([C@@H](C)CO)C[C@H]1C	-91*	20	·	43
COc1ccc(S(=O)(=O)N(C)C[C@@H]2OCCCC[C@@H](C)Oc3ccc(NC(=O)Nc4ccc(C(F)(F)F)cc4)cc3C(=O)N([C@@H](C)CO)C[C@@H]2C)cc1	-88*	-1	·	85
C/C=C/c1ccc2c(c1)O[C@H](CN(C)CCC)[C@H](C)CN([C@H](C)CO)S2(=O)=O	-15	43*	84*	40
C[C@@H]1CN([C@@H](C)CO)C(=O)Cc2cc(NC(=O)Nc3ccc(C(F)(F)F)cc3)ccc2O[C@@H]1CN(C)CC1CC1	-83*	-3	·	70
CN(c1cccc(NC(=O)c2ccc(CN3CCOCC3)cc2)c1)S(C)(=O)=O	·	·	1	·
CCCNC(=O)C[C@@H]1C[C@H]2c3cc(NC(=O)CC4CC4)ccc3O[C@H]2[C@H](CO)O1	-1	41*	?	-50
C[C@H](CO)N1C[C@H](C)[C@@H](CN(C)Cc2cncnc2)Oc2ncc(/C=C/c3ccccc3)cc2C1=O	-35	52*	79*	62
C[C@@H]1CN([C@@H](C)CO)C(=O)c2cc(NC(=O)Nc3ccc(C(F)(F)F)cc3)ccc2O[C@@H](C)CCCCO[C@@H]1CN(C)S(=O)(=O)c1ccc(Cl)cc1	-86*	-4	·	84
O=C(NCC[C@H]1CC[C@H](NS(=O)(=O)c2cccc(F)c2)[C@H](CO)O1)C1CCCC1	-6	-1	0	·
COc1ccc2c3c(n(C)c2c1)[C@@H](CO)N(C(=O)Nc1ccc(F)cc1)CC31CN(Cc2cccnc2)C1	-72	1	·	·
C[C@H]1CN([C@@H](C)CO)C(=O)c2c(c3ccccc3n2C)-c2ccccc2CO[C@@H]1CN(C)S(=O)(=O)c1ccc(Cl)cc1	-85*	-1	·	58
